Where “and” joins values, the source holds several entries; their conditions need not be identical. Equal values may be shown once.
Tested on: U2OS
Assay: Multiplex assay against U2OS
Type: toxicity, cell-based
Details: human
Outline: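 Live cells were stained at seeding with Hoechst33342, BioTracker Green Microtubule Cytoskeleton Dye, MitoTracker Red and Annexin V Alexa Fluor 680. Following compound addition, they were imaged on a CQ1 microscope at 37°C and 5% CO2 and gated by CellPathfinder machine learning into Hoechst high-intensity objects or normal cells, with normal cells split into healthy, pyknosed or fragmented nuclei and pyknosed cells into mitotic or apoptotic. Tubulin, mitochondrial-mass and membrane-permeability phenotypes are per cents of healthy-nucleus cells.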

[1] = 12 h, 1 µM, compound concentration 1 uM
[2] = 12 h, 10 µM, compound concentration 10 uM
[3] = 24 h, 1 µM, compound concentration 1 uM
[4] = 24 h, 10 µM, compound concentration 10 uM
[5] = 48 h, 1 µM, compound concentration 1 uM
[6] = 48 h, 10 µM, compound concentration 10 uM

COCCNc1nc2ccc(C#CC3(O)CCCCC3)cc2n1-c1ccnc(N)n1
Population Apoptotic (%) [1]: 53.85% and 25% | Population Fragmented Nuclei (%) [1]: 1.38% and 4.59% | Population Healthy Nuclei (%) [1]: 91.46% and 77.06% | Population Hoechst High Intensity Objects (%) [1]: 0% | Population Membrane Permeable-Phenotype (%) [1]: 0.9% and 4.76% | Population Mitochondria Different-Phenotype (%) [1]: 0% and 4.76% | Population Mitotic Cells (%) [1]: 46.15% and 75% | Population Normal (%) [1]: 100% | Population Pyknosed Nuclei (%) [1]: 7.16% and 18.35% | Population Tubulin-Different-Phenotype (%) [1]: 0.6% and 0% | Population Apoptotic (%) [2]: 38.46% and 41.03% | Population Fragmented Nuclei (%) [2]: 1.89% and 3.8% | Population Healthy Nuclei (%) [2]: 82.78% and 75% | Population Hoechst High Intensity Objects (%) [2]: 0% | Population Membrane Permeable-Phenotype (%) [2]: 8.26% and 7.25% | Population Mitotic Cells (%) [2]: 61.54% and 58.97% | Population Normal (%) [2]: 100% | Population Pyknosed Nuclei (%) [2]: 15.33% and 21.2% | Population Tubulin-Different-Phenotype (%) [2]: 15.38% and 10.87% | Total Cell Count [2]: 424 and 184 | Population Apoptotic (%) [3]: 34.62% and 40% | Population Fragmented Nuclei (%) [3]: 0.86% and 3.12% | Population Healthy Nuclei (%) [3]: 87.96% and 85.16% | Population Hoechst High Intensity Objects (%) [3]: 0% | Population Membrane Permeable-Phenotype (%) [3]: 0.49% and 4.59% | Population Mitochondria Different-Phenotype (%) [3]: 0.24% and 2.75% | Population Mitotic Cells (%) [3]: 65.38% and 60% | Population Normal (%) [3]: 100% | Population Pyknosed Nuclei (%) [3]: 11.18% and 11.72% | Population Tubulin-Different-Phenotype (%) [3]: 0.73% and 0% | Population Apoptotic (%) [4]: 27.97% and 41.07% | Population Fragmented Nuclei (%) [4]: 1.32% and 3.03% | Population Healthy Nuclei (%) [4]: 76.5% and 68.69% | Population Hoechst High Intensity Objects (%) [4]: 0% | Population Membrane Permeable-Phenotype (%) [4]: 2.7% and 6.62% | Population Mitotic Cells (%) [4]: 72.03% and 58.93% | Population Normal (%) [4]: 100% | Population Pyknosed Nuclei (%) [4]: 22.18% and 28.28% | Population Tubulin-Different-Phenotype (%) [4]: 15.72% and 8.82% | Total Cell Count [4]: 532 and 198 | Population Apoptotic (%) [5]: 38.1% and 52% | Population Fragmented Nuclei (%) [5]: 2.24% and 2.58% | Population Healthy Nuclei (%) [5]: 88.37% and 84.54% | Population Hoechst High Intensity Objects (%) [5]: 0% | Population Membrane Permeable-Phenotype (%) [5]: 0.63% and 0.61% | Population Mitochondria Different-Phenotype (%) [5]: 0% and 2.44% | Population Mitotic Cells (%) [5]: 61.9% and 48% | Population Normal (%) [5]: 100% | Population Pyknosed Nuclei (%) [5]: 9.4% and 12.89% | Population Tubulin-Different-Phenotype (%) [5]: 1.14% and 1.22% | Population Apoptotic (%) [6]: 45.97% and 47.78% | Population Fragmented Nuclei (%) [6]: 2.08% and 1.2% | Population Healthy Nuclei (%) [6]: 81.79% and 62.65% | Population Hoechst High Intensity Objects (%) [6]: 0% | Population Membrane Permeable-Phenotype (%) [6]: 2.38% and 2.56% | Population Mitotic Cells (%) [6]: 54.03% and 52.22% | Population Normal (%) [6]: 100% | Population Pyknosed Nuclei (%) [6]: 16.12% and 36.14% | Population Tubulin-Different-Phenotype (%) [6]: 13.35% and 7.69%

O=C(NCCO)c1cccc(-c2cc(Nc3ccc(OC(F)(F)F)cc3)ncn2)c1
Population Apoptotic (%) [1]: 64% and 84% | Population Fragmented Nuclei (%) [1]: 13% and 15% | Population Healthy Nuclei (%) [1]: 72% and 73% | Population Hoechst High Intensity Objects (%) [1]: 1% | Population Membrane Permeable-Phenotype (%) [1]: 3% and 4% | Population Mitochondria Different-Phenotype (%) [1]: 3% | Population Mitotic Cells (%) [1]: 35% and 15% | Population Normal (%) [1]: 98% | Population Pyknosed Nuclei (%) [1]: 13% and 10% | Population Tubulin-Different-Phenotype (%) [1]: 1% and 4% | Total Cell Count [1]: 213 and 128 | Population Apoptotic (%) [2]: 84% and 100% | Population Fragmented Nuclei (%) [2]: 21% and 20% | Population Healthy Nuclei (%) [2]: 66% and 68% | Population Hoechst High Intensity Objects (%) [2]: 4% and 2% | Population Membrane Permeable-Phenotype (%) [2]: 9% | Population Mitochondria Different-Phenotype (%) [2]: 7% and 15% | Population Mitotic Cells (%) [2]: 15% and 0% | Population Normal (%) [2]: 95% and 97% | Population Pyknosed Nuclei (%) [2]: 12% | Population Tubulin-Different-Phenotype (%) [2]: 6% and 3% | Population Apoptotic (%) [3]: 70% and 86% | Population Fragmented Nuclei (%) [3]: 16% and 20% | Population Healthy Nuclei (%) [3]: 73% and 69% | Population Hoechst High Intensity Objects (%) [3]: 1% | Population Membrane Permeable-Phenotype (%) [3]: 3% and 7% | Population Mitochondria Different-Phenotype (%) [3]: 3% and 5% | Population Mitotic Cells (%) [3]: 29% and 13% | Population Normal (%) [3]: 98% | Population Pyknosed Nuclei (%) [3]: 9% | Population Tubulin-Different-Phenotype (%) [3]: 2% and 4% | Total Cell Count [3]: 256 and 156 | Population Apoptotic (%) [4]: 82% and 100% | Population Fragmented Nuclei (%) [4]: 22% and 15% | Population Healthy Nuclei (%) [4]: 64% and 78% | Population Hoechst High Intensity Objects (%) [4]: 4% and 1% | Population Membrane Permeable-Phenotype (%) [4]: 6% and 12% | Population Mitochondria Different-Phenotype (%) [4]: 3% and 13% | Population Mitotic Cells (%) [4]: 17% and 0% | Population Normal (%) [4]: 95% and 98% | Population Pyknosed Nuclei (%) [4]: 12% and 5% | Population Tubulin-Different-Phenotype (%) [4]: 1% and 4% | Population Apoptotic (%) [5]: 88% and 96% | Population Fragmented Nuclei (%) [5]: 15% and 20% | Population Healthy Nuclei (%) [5]: 75% and 65% | Population Hoechst High Intensity Objects (%) [5]: 2% | Population Membrane Permeable-Phenotype (%) [5]: 6% and 9% | Population Mitochondria Different-Phenotype (%) [5]: 3% and 4% | Population Mitotic Cells (%) [5]: 11% and 3% | Population Normal (%) [5]: 97% | Population Pyknosed Nuclei (%) [5]: 8% and 14% | Population Tubulin-Different-Phenotype (%) [5]: 4% and 6% | Total Cell Count [5]: 417 and 206 | Population Apoptotic (%) [6]: 92% and 91% | Population Fragmented Nuclei (%) [6]: 18% and 26% | Population Healthy Nuclei (%) [6]: 72% and 64% | Population Hoechst High Intensity Objects (%) [6]: 3% and 2% | Population Membrane Permeable-Phenotype (%) [6]: 8% and 5% | Population Mitochondria Different-Phenotype (%) [6]: 3% and 7% | Population Mitotic Cells (%) [6]: 7% and 8% | Population Normal (%) [6]: 96% and 97% | Population Pyknosed Nuclei (%) [6]: 9% and 8% | Population Tubulin-Different-Phenotype (%) [6]: 6% and 1%

CNc1nc(NCc2ncccn2)c2c(-c3ccc4ncccc4c3)c[nH]c2n1
Population Apoptotic (%) [1]: 34.88% and 46.15% | Population Fragmented Nuclei (%) [1]: 1.68% and 0.68% | Population Healthy Nuclei (%) [1]: 88.01% and 90.48% | Population Hoechst High Intensity Objects (%) [1]: 0% | Population Membrane Permeable-Phenotype (%) [1]: 1.36% and 3.01% | Population Mitochondria Different-Phenotype (%) [1]: 0% and 4.51% | Population Mitotic Cells (%) [1]: 65.12% and 53.85% | Population Normal (%) [1]: 100% | Population Pyknosed Nuclei (%) [1]: 10.31% and 8.84% | Population Tubulin-Different-Phenotype (%) [1]: 0.82% and 0.75% | Total Cell Count [1]: 417 and 147 | Population Apoptotic (%) [2]: 30.95% and 40% | Population Fragmented Nuclei (%) [2]: 0.88% and 3.14% | Population Healthy Nuclei (%) [2]: 86.76% and 84.28% | Population Hoechst High Intensity Objects (%) [2]: 0% | Population Membrane Permeable-Phenotype (%) [2]: 6.44% and 8.21% | Population Mitotic Cells (%) [2]: 69.05% and 60% | Population Normal (%) [2]: 100% | Population Pyknosed Nuclei (%) [2]: 12.35% and 12.58% | Population Tubulin-Different-Phenotype (%) [2]: 6.78% and 4.48% | Total Cell Count [2]: 340 and 159 | Population Apoptotic (%) [3]: 48.89% and 42.86% | Population Fragmented Nuclei (%) [3]: 2.09% and 2.01% | Population Healthy Nuclei (%) [3]: 90.09% and 83.92% | Population Hoechst High Intensity Objects (%) [3]: 0% | Population Membrane Permeable-Phenotype (%) [3]: 0.58% and 1.2% | Population Mitochondria Different-Phenotype (%) [3]: 0.19% and 6.59% | Population Mitotic Cells (%) [3]: 51.11% and 57.14% | Population Normal (%) [3]: 100% | Population Pyknosed Nuclei (%) [3]: 7.83% and 14.07% | Population Tubulin-Different-Phenotype (%) [3]: 0.58% and 0.6% | Total Cell Count [3]: 575 and 199 | Population Apoptotic (%) [4]: 29.41% and 43.75% | Population Fragmented Nuclei (%) [4]: 2.37% and 4.04% | Population Healthy Nuclei (%) [4]: 89.57% and 87.88% | Population Hoechst High Intensity Objects (%) [4]: 0% | Population Membrane Permeable-Phenotype (%) [4]: 1.59% and 2.3% | Population Mitotic Cells (%) [4]: 70.59% and 56.25% | Population Normal (%) [4]: 100% | Population Pyknosed Nuclei (%) [4]: 8.06% and 8.08% | Population Tubulin-Different-Phenotype (%) [4]: 2.12% and 1.15% | Total Cell Count [4]: 422 and 198 | Population Apoptotic (%) [5]: 45% and 54.29% | Population Fragmented Nuclei (%) [5]: 3.04% and 1.19% | Population Healthy Nuclei (%) [5]: 87.45% and 88.36% | Population Hoechst High Intensity Objects (%) [5]: 0% | Population Membrane Permeable-Phenotype (%) [5]: 1.2% and 1.35% | Population Mitochondria Different-Phenotype (%) [5]: 0.11% and 4.39% | Population Mitotic Cells (%) [5]: 55% and 45.71% | Population Normal (%) [5]: 100% | Population Pyknosed Nuclei (%) [5]: 9.51% and 10.45% | Population Tubulin-Different-Phenotype (%) [5]: 1.41% and 0.68% | Population Apoptotic (%) [6]: 55.56% and 56% | Population Fragmented Nuclei (%) [6]: 1.27% and 3.63% | Population Healthy Nuclei (%) [6]: 89.84% and 88.12% | Population Hoechst High Intensity Objects (%) [6]: 0% | Population Membrane Permeable-Phenotype (%) [6]: 0.94% and 1.87% | Population Mitochondria Different-Phenotype (%) [6]: 0.78% and 7.87% | Population Mitotic Cells (%) [6]: 44.44% and 44% | Population Normal (%) [6]: 100% | Population Pyknosed Nuclei (%) [6]: 8.89% and 8.25% | Population Tubulin-Different-Phenotype (%) [6]: 1.88% and 1.5% | Total Cell Count [6]: 709 and 303
